RAD54 branch = inhibitors of human RAD54 branch migration, primary screen, biochemical, fluorescence, single point; inhibition, % at 10.4 µM; RAD54 Holliday junction branch migration, FAM/BHQ fluorescence; 0.14% of 360,000 active; AID 602329, 2012;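 active = mean normalized replicate activity at least 40 and at least half of replicates scoring 40 or more; inconclusive = only one of the two criteria met; inactive = mean below 40 and under half of replicates reaching 40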;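 also: inhibitors cause a drop in the FAM fluorescence signal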
FN deposit inh = inhibitors of fibronectin matrix deposition, primary screen, AH1F cells, Alexa488-fibronectin fluorescence, plate reader. AH1F fibroblasts, overnight. 0.086% of 350,000 active. inhibition, % at 12.6 µM. AID 743247, 2014;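 active = mean inhibition across replicates of 30% or more, regardless of how many single replicates reach that level; inconclusive = mean under 30% yet at least half of replicates reach 30%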
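Assay system: AH1F fibroblasts / Quantity: 10000 cells per well / Medium: DMEM plus 2% serum, read in PBS / Reagent: labelled fibronectin 24 nM / Dosing: single dose, pinned / Times: 1 h cell attachment, overnight exposure to compound and label / Signal: fluorescence, ex 485 nm, em 525 nm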
ERp5 block = inhibitors of ERp5-driven insulin aggregation, primary screen, biochemical, turbidity, absorbance 650 nm, single point | Protein disulfide-isomerase A6 (Homo sapiens), Q15084 | AID 651711, 2012 | 0.05% of 350,000 active | inhibition, % at 9.99 µM | 90 min;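 active = mean replicate inhibition above about 25%, with every replicate also reaching it, limit read from the data, passing the limit was not always enough; inconclusive = only one of those two criteria met; inactive = neither criterion met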
PglD DTNB = C. jejuni PglD acetyltransferase inhibitors, primary screen, biochemical, DTNB colorimetric, single point; purified PglD enzyme, DTNB colorimetric CoA detection; inhibition, % at 12.5 µM; 0.098% of 360,000 active; in the data active = inhibition above about 16%, passing the limit was not always enough; inconclusive = no clear call, values can overlap the other calls
PDI turbidity = inhibitors of human PDI, primary screen, biochemical, turbidity, single point, plate reader | PDI insulin aggregation turbidity, A650, 90 min | Protein disulfide-isomerase (Homo sapiens), P07237 | inhibition, % at 10 µM | 0.052% of 350,000 active;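 active = mean inhibition across replicates of 30% or more, whatever share of single replicates reach that level; inconclusive = mean inhibition below 30% while every single replicate reaches 30%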
S100A4 inh HTS = inhibitors of S100A4-myosin IIA peptide binding, primary screen, biochemical, fluorescence polarization, TAMRA-MyoIIA peptide; inhibition, % at 10.7 µM; 0.14% of 360,000 active;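 active = mean inhibition of at least 70% across replicates, with every replicate also reaching that level; inconclusive = mean inhibition reaches 70% but some replicates fall short; inactive = mean inhibition below 70%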
Target sequence (P26447 whole entry, looked up): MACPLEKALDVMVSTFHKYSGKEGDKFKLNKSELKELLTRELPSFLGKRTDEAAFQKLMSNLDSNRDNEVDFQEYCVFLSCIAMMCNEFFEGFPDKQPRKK
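assay system = human S100A4 monomer with TAMRA-labelled myosin IIA peptide | also added = labelled myosin peptide probe, 5 nM | incubation = 5 min between mix addition and reading | control set = DMSO and TFP controls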
DNA binding = DNA binding of candidate compounds, dose response, artefact control for RAD54 inhibitor project, biochemical, fluorescence polarization, cherry-pick | AC50, µM (highest dose often 35 µM) | shares compounds with RAD54 branch | AID 651673, 2012 | Acridine orange-DNA displacement, 20 min | 8% of 460 active;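 active = signal drop giving an AC50 within twice the top valid tested concentration of each sample, actives reach about 35 µM in these data; inactive = activity opposite to expected, plus the rest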;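 also: polarization loss reports compound binding to salmon sperm DNA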
Hits are given with their value; . = inactive; ? = inconclusive; / = no result given. Hits are enriched below; roughly 0.44% of the tested compounds scored in any of these assays.

SMILES	RAD54 branch	FN deposit inh	ERp5 block	PglD DTNB	PDI turbidity	S100A4 inh HTS	DNA binding
O=C(CCC(=O)NNc1nc2ccccc2c2nc(-c3ccccc3)nn12)NCCCN1CCOCC1	/	/	.	/	.	.	/
O=C(C[C@H]1CC[C@H](NS(=O)(=O)c2ccccc2)[C@@H](CO)O1)NCc1ccncn1	.	/	?	.	/	.	/
O=C(c1ccccn1)N1CC2(C1)[C@H](c1ccccc1)[C@@H](CO)N2Cc1cccnc1	/	/	.	/	/	.	/
CCN(CC)CCn1c2ccccc2c2nc3ccc([N+](=O)[O-])cc3cc21	?	.	.	.	.	.	.
C[C@@H]1CN([C@@H](C)CO)C(=O)c2cc(NS(=O)(=O)c3cn(C)cn3)ccc2O[C@@H](C)CCCCO[C@@H]1CN(C)CC1CCCCC1	.	/	.	.	/	.	/
O=c1c2ccccc2oc2cc(NCCCN3CCOCC3)ccc12	66.1	.	.	.	.	.	.
N#CC(C#N)=C1C=CC=CN1/C(=C\c1ccco1)C(=O)c1ccc(-c2ccccc2)cc1	/	.	/	/	.	/	/
C[C@H](CO)N1C[C@H](C)[C@H](CN(C)Cc2ccc(C(F)(F)F)cc2)Oc2ccc(NC(=O)Nc3cccc4ccccc34)cc2CC1=O	.	/	64	.	/	.	/
N=c1c(C(=O)NCCN2CCOCC2)cc2c(=O)n3ccccc3nc2n1CCc1ccccc1	63	.	.	.	.	.	.
CC1CN(C(=O)c2cc3c(=O)n4ccccc4nc3n2C)CC(C)O1 (stereo unspecified)	.	36	.	.	.	.	/
Cc1cccn2c(=O)c3cc(C(=O)NC4CCCC4)c(=N)n(CCCN4CCOCC4)c3nc12	77	.	.	.	.	.	.
COc1ccc(-c2cc(NC=O)c3ncc(-c4cccc(C(=O)NCCN(C)C)c4)n3c2)cn1	94.6	/	.	.	.	.	.
COc1ccc(Nc2c3c(nc4ccc(C)cc24)CCC3)cc1	54	.	.	.	.	.	.
Cc1ccccc1OCC(O)CN1CCN(CCN2C(=O)c3cccc4cccc(c34)C2=O)CC1 (stereo unspecified)	/	.	.	/	.	.	/
COCCNC(=O)C[C@@H]1CC[C@H]2[C@@H](COC[C@@H](O)CN2S(=O)(=O)c2ccccc2C)O1	.	.	.	.	/	.	/
COc1cc(/C=C/C(=O)N2CCCC=CC2=O)cc(OC)c1OC	/	/	.	/	/	.	/
COc1ccc(-c2cnc3c(NC(C)=O)cc(-c4cccc(C(=O)NCCN(C)C)c4)cn23)cc1OC	76.4	.	.	.	.	.	.
CC(C)OCC(O)CN1CCN(CCN2C(=O)c3cccc4cccc(c34)C2=O)CC1 (stereo unspecified)	79	.	.	.	.	.	.
COc1ccc2c3c(n(C)c2c1)[C@@H](CO)N(Cc1ccccc1Cl)CC31CCN(C(C)=O)CC1	/	/	.	/	/	.	/
CC(=O)N(C)C[C@H]1Oc2ccccc2C(=O)N(C)C[C@@H]1C	/	.	/	/	/	/	/
Cc1ccc(-c2nc(C(=O)NCCCN(C)C)cc3c2[nH]c2ccccc23)cc1	105.4	.	.	.	.	.	.
CCc1nc(Nc2ccncc2)c2oc3ccccc3c2n1	66	/	/	.	.	/	.
CCCNC(=O)c1cc2c(c(-c3cccc(-c4cccc(OC)c4)c3)n1)[C@H](CCO)N([S@@](=O)C(C)(C)C)C2	.	.	.	.	/	.	/
Nc1ncnc2c1ncn2C1O[C@H](CO)[C@@H](O)[C@@H]1O (stereo partly specified)	.	.	.	.	.	.	/
CCN(CC)CCSc1nnc2c3cc(C)ccc3n(Cc3ccccc3)c2n1	?	.	.	.	.	.	.
Cc1ccc(C(=O)NCc2ccc3c(c2)OCO3)cc1	.	.	.	.	.	.	/

Assay outcomes as filed in PubChem.
